The source made the active and inactive calls. No cut-off for these calls is given here.
Experiments:
HeLa = assay: Induction of apoptosis in human HeLa cells assessed as decrease in Rb phosphorylation incubated for 48 hrs by Western blot analysis; type: functional, cell-based
In short: (§1)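 Cells were treated for 48 h, washed three times with PBS, and lysed in RIPA buffer. Immunoblots used anti-Rb, anti-phospho-Rb, anti-Ki67 and anti-Bcl-2 (each 1:1000), with β-actin as loading control.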

MDA-MB-231 = assay: Induction of apoptosis in human MDA-MB-231 cells assessed as decrease in Ki67 expression at 20 to 40 nM incubated for 48 hrs by Western blot analysis; type: functional, cell-based; in short: as §1
[1] = AUMC (0 to t) in Sprague-Dawley rat at 10 mg/kg at 10 mg/kg, po by HPLC-MS analysis; type: ADME, organism-based; conditions: in vivo
In short: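 Rats fitted with jugular vein catheters for serial blood sampling. Compound dissolved in saline with 5% (v/v) DMSO and given as a single 10 mg/kg dose iv or po after an overnight fast, n = 5 per group. Plasma isolated at once and measured by HPLC with tandem MS detection. Parameters derived by noncompartmental fitting.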

[2] = VRT (0 to t) in Sprague-Dawley rat at 10 mg/kg, po by HPLC-MS analysis; type: ADME, organism-based; conditions: in vivo
[3] = biological target: Activin receptor type-1-like (Homo sapiens) (UniProt P37023); assay: Inhibition of recombinant human ALK1 (142 to end residues) at 1 uM using casein as substrate incubated for 40 mins in presence of [gamma-33P]-ATP by scintillation counting method relative to control
In short: (§2)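 Kinase panel profiling at 1 μM performed by Eurofins KinaseProfiler; percent inhibition reported as mean of two independent experiments.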

[4] = biological target: Serine/threonine-protein kinase BRSK2 (Homo sapiens) (UniProt Q8IWQ3); assay: Inhibition of recombinant human BRSK2 (2 to end residues) at 1 uM using KKLNRTLSFAEPG as substrate incubated for 40 mins in presence of [gamma-33P]-ATP by scintillation counting method relative to control; in short: as §2
[5] = system: Mast/stem cell growth factor receptor Kit (Homo sapiens), P10721 [V560G]; assay: Inhibition of recombinant human cKIT V560G mutant (544 to end residues) at 1 uM using GGMEDIYFEFMGG as substrate incubated for 40 mins in presence of [gamma-33P]-ATP by scintillation counting method relative to control
Chain of Mast/stem cell growth factor receptor Kit (Homo sapiens), P10721 [V560G] (P10721 whole entry V560G): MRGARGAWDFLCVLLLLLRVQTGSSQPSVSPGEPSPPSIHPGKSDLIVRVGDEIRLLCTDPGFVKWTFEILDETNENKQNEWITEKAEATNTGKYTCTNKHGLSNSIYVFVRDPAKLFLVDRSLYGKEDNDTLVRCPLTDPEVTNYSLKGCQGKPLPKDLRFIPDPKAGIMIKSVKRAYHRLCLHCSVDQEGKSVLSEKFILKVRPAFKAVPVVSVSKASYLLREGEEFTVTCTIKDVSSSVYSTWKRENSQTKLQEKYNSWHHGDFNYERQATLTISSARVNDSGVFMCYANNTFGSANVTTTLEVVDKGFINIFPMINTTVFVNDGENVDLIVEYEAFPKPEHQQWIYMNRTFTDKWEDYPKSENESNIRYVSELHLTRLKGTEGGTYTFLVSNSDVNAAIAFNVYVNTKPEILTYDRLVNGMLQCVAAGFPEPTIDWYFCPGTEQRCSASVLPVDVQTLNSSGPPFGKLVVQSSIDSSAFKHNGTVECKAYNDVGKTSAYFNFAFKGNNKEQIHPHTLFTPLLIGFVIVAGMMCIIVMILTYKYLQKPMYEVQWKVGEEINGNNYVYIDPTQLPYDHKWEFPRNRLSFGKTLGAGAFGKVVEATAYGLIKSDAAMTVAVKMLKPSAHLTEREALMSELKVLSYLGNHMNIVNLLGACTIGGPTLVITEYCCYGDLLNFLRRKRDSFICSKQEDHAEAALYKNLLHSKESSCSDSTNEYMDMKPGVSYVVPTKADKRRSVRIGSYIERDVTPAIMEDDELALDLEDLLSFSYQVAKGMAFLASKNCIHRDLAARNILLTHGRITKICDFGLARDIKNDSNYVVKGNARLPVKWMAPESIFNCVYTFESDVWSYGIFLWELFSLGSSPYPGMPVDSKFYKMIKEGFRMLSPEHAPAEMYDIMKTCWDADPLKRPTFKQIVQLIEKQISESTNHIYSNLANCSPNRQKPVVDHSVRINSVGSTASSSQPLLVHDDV
In short: (§3)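 Tested at a single 1 uM in an outsourced commercial kinase-profiling panel, read as percent inhibition. Each value is the mean of two independent experiments.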

[6] = system: Epidermal growth factor receptor (Homo sapiens), P00533 [T790M]; assay: Inhibition of recombinant human EGFR T790M mutant (696 to end residues) at 1 uM using poly(Glu, Tyr) 4:1 as substrate incubated for 40 mins in presence of [gamma-33P]-ATP by scintillation counting method relative to control
Chain of Epidermal growth factor receptor (Homo sapiens), P00533 [T790M] (P00533 whole entry T790M): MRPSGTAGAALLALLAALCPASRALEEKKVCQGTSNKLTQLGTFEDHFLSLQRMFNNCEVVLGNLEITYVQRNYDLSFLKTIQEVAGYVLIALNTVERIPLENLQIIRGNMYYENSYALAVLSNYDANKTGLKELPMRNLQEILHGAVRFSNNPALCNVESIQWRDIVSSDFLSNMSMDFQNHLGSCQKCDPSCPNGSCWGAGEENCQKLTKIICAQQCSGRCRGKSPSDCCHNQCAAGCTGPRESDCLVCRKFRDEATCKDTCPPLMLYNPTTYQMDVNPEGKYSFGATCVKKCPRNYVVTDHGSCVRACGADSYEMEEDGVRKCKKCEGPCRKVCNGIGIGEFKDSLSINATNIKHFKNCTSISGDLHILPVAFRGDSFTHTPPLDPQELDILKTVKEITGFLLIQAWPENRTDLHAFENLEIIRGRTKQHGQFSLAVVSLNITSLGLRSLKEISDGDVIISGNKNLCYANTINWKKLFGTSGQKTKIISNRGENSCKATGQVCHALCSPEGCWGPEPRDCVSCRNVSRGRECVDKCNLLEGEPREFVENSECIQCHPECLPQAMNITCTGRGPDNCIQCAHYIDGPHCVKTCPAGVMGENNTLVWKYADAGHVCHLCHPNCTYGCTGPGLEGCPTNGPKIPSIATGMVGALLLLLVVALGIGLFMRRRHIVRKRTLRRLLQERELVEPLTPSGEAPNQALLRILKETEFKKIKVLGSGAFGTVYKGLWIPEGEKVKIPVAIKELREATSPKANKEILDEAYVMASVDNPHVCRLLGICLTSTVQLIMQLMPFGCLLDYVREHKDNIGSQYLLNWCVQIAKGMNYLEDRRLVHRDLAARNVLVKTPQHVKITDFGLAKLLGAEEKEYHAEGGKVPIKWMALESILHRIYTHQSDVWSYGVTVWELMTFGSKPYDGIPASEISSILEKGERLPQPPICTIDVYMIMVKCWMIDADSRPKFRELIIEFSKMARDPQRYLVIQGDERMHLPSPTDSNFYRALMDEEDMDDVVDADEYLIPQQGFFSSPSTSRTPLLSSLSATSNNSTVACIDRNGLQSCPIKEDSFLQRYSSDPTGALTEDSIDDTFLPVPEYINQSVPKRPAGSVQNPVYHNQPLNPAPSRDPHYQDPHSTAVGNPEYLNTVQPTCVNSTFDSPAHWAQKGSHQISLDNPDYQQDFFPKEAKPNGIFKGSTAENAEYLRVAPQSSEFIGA

[7] = biological target: Mitogen-activated protein kinase 1 (Homo sapiens) (UniProt P28482); assay: Inhibition of recombinant human full length MAPK2 at 1 uM using myelin basic protein as substrate incubated for 40 mins in presence of [gamma-33P]-ATP by scintillation counting method relative to control; in short: as §3
[8] = biological target: Serine/threonine-protein kinase/endoribonuclease IRE1 (Homo sapiens) (UniProt O75460); assay: Inhibition of recombinant human IRE1 (465 to end residues) at 1 uM using myelin basic protein as substrate incubated for 40 mins in presence of [gamma-33P]-ATP by scintillation counting method relative to control
[9] = biological target: MAP kinase-activated protein kinase 2 (Homo sapiens) (UniProt P49137); assay: Inhibition of recombinant human MAPKAPK2 (46 to end residues) at 1 uM using KKLNRTLSVA as substrate incubated for 40 mins in presence of [gamma-33P]-ATP by scintillation counting method relative to control
[10] = biological target: Maternal embryonic leucine zipper kinase (Homo sapiens) (UniProt Q14680); assay: Inhibition of recombinant human MELK (1 to 340 end residues) at 1 uM using KKLNRTLSFAEPG as substrate incubated for 40 mins in presence of [gamma-33P]-ATP by scintillation counting method relative to control
Chain of Maternal embryonic leucine zipper kinase (Homo sapiens) (Q14680 whole entry, looked up): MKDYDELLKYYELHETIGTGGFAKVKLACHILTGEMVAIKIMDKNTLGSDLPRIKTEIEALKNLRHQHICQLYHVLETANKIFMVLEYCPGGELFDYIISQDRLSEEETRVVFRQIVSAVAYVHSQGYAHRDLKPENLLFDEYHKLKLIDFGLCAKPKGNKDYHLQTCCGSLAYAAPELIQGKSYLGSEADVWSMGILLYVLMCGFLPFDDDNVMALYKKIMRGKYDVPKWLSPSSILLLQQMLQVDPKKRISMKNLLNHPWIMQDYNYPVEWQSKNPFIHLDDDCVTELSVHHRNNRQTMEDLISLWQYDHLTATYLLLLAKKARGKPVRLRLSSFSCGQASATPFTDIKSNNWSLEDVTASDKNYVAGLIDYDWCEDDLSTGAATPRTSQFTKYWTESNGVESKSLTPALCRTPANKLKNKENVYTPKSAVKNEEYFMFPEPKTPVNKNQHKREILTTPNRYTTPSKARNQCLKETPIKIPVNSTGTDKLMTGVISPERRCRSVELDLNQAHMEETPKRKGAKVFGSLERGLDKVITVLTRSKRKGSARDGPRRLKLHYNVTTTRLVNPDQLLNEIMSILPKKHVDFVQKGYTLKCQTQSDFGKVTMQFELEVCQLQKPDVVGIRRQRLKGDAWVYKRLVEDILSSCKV

[11] = biological target: Ribosomal protein S6 kinase alpha-5 (Homo sapiens) (UniProt O75582); assay: Inhibition of recombinant human MSK1 (2 to end residues) at 1 uM using GRPRTSSFAEGKK as substrate incubated for 40 mins in presence of [gamma-33P]-ATP by scintillation counting method relative to control
Chain of Ribosomal protein S6 kinase alpha-5 (Homo sapiens) (O75582 whole entry, looked up): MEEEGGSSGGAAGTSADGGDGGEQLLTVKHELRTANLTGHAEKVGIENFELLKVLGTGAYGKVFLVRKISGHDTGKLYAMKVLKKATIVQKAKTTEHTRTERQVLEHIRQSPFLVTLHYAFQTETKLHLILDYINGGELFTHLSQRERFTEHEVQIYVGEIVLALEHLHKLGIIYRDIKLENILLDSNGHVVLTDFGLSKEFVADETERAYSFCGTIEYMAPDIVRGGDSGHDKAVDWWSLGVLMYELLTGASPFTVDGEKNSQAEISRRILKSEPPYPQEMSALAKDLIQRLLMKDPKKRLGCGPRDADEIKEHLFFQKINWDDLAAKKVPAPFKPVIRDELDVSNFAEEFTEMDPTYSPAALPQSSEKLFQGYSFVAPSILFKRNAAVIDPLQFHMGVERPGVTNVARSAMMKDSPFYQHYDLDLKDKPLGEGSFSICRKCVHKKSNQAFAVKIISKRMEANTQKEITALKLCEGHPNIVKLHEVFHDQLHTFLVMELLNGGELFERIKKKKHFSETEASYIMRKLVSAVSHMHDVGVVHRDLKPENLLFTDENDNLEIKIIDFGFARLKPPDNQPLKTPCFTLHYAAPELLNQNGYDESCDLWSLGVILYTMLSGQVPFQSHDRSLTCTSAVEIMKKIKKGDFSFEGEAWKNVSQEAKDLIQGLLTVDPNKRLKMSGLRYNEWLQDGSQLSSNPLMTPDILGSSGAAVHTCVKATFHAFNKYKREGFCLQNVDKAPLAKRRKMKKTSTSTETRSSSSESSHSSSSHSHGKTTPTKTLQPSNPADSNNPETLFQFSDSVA

[12] = biological target: Serine/threonine-protein kinase NLK (Homo sapiens) (UniProt Q9UBE8); assay: Inhibition of recombinant human NLK (121 to end residues) at 1 uM using myelin basic protein as substrate incubated for 40 mins in presence of [gamma-33P]-ATP by scintillation counting method relative to control
[13] = biological target: Serine/threonine-protein kinase PAK 4 (Homo sapiens) (UniProt O96013); assay: Inhibition of recombinant human PAK4 (295 to end residues) at 1 uM using myelin basic protein as substrate incubated for 40 mins in presence of [gamma-33P]-ATP by scintillation counting method relative to control
Chain of Serine/threonine-protein kinase PAK 4 (Homo sapiens) (O96013 whole entry, looked up): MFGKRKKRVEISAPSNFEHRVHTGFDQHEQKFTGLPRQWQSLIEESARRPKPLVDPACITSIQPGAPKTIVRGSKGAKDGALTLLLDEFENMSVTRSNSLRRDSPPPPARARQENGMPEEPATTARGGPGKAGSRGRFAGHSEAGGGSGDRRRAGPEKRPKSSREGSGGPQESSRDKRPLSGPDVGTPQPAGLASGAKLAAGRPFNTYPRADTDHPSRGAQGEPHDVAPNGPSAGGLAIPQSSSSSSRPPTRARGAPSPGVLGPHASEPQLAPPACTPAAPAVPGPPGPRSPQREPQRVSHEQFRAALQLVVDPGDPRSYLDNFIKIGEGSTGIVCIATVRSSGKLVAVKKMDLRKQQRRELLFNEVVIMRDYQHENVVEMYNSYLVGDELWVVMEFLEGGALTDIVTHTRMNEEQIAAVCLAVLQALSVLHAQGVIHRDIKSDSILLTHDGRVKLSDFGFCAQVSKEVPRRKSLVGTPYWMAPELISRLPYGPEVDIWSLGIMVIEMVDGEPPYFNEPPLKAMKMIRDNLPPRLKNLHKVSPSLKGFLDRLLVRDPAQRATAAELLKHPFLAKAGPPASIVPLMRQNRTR

[14] = system: Proto-oncogene tyrosine-protein kinase receptor Ret (Homo sapiens), P07949 [V804L]; assay: Inhibition of recombinant human RET V804L mutant (658 to end residues) at 1 uM using KKKVSRSGLYRSPSMPENLNRPR as substrate incubated for 40 mins in presence of [gamma-33P]-ATP by scintillation counting method relative to control
[15] = biological target: Ribosomal protein S6 kinase alpha-1 (Homo sapiens) (UniProt Q15418); assay: Inhibition of recombinant human full length RSK1 at 1 uM using KKKNRTLSVA as substrate incubated for 40 mins in presence of [gamma-33P]-ATP by scintillation counting method relative to control; in short: as §3
[16] = biological target: Tyrosine-protein kinase Srms (Homo sapiens) (UniProt Q9H3Y6); assay: Inhibition of recombinant human SRMS at 1 uM incubated for 40 mins in presence of [gamma-33P]-ATP by scintillation counting method relative to control
[17] = biological target: Tyrosine-protein kinase TXK (Homo sapiens) (UniProt P42681); assay: Inhibition of recombinant human TXK (256 to end residues) at 1 uM using GEEPLYWSFPAKKK as substrate incubated for 40 mins in presence of [gamma-33P]-ATP by scintillation counting method relative to control; in short: as §3
[18] = biological target: Fibroblast growth factor receptor 1 (Homo sapiens) (UniProt P11362); assay: Inhibition of recombinant human FGFR1 (456 to 765 residues) at 1 uM using KKKSPGEYVNIEFG as substrate incubated for 40 mins in presence of [gamma-33P]-ATP by scintillation counting method relative to control; in short: as §3
Chain of Fibroblast growth factor receptor 1 (Homo sapiens) (P11362 22-822 limits assumed): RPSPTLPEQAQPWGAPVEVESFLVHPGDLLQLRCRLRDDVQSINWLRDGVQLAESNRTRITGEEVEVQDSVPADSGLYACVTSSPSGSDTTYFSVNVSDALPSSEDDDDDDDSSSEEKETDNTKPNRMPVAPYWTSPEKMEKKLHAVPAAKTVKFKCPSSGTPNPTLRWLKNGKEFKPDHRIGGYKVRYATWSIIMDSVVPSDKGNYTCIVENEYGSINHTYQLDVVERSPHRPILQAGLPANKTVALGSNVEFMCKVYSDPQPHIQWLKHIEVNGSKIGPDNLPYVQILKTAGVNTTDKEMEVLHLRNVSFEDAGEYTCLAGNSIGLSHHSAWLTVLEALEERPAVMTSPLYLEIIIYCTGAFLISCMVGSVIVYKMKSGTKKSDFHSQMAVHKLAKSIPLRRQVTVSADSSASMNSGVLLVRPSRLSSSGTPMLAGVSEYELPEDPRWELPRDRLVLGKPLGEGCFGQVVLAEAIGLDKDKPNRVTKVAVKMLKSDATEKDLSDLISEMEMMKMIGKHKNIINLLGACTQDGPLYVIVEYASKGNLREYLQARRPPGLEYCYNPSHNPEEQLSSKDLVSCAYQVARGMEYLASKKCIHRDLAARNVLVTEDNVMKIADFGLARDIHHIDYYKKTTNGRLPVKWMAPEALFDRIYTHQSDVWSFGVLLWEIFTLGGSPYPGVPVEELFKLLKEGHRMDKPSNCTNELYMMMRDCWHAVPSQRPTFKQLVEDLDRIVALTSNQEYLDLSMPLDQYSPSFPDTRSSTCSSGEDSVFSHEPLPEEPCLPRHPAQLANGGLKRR

[19] = Toxicity in BALB/c mouse assessed as effect on blood parameter by measuring hemoglobin content at 40 mg/kg, po administered once two days for 4 times by hematology analyzer; conditions: in vivo
[20] = biological target: Vascular endothelial growth factor receptor 2 (Homo sapiens, UniProt P35968); conditions: HUVEC, 40 nM

For Cc1ccc(NC(=O)C2(C(=O)Nc3ccc(Nc4ncc(F)c(-c5cc(F)c6nc(C)n(C(C)C)c6c5)n4)cc3)CC2)cc1, the Activity (HeLa) was “Dose-dependent effect”, the Activity (MDA-MB-231) was “Active” and the AUMCt [1] was 21 mg/L.hr. The “VRT(t)” value [2] was 7 h, the inhibition [3] was 58% and the inhibition [4] was 54%. For the same compound, the inhibition [5] was 73%, the inhibition [6] was 55% and the inhibition [7] was 0%. For the same compound, the inhibition [8] was 33%, the inhibition [9] was 12% and the inhibition [10] was 53%. The inhibition [11] was 62%, the inhibition [12] was 44% and the inhibition [13] was 50%. It also gave an inhibition [14] of 42%, an inhibition [15] of 0% and an inhibition [16] of 4%. The inhibition [17] was 0%, the inhibition [18] was 0% and the Activity [19] was “Non-Toxic”.
For COc1cc2nccc(Oc3ccc(NC(=O)C4(C(=O)Nc5ccc(F)cc5)CC4)cc3)c2cc1OC [CABOZANTINIB], the inhibition [20] was “Active”.

— ChEMBL document CHEMBL4406821, “Novel dual inhibitors targeting CDK4 and VEGFR2 synergistically suppressed cancer progression and angiogenesis” (Eur J Med Chem, 2019)
